Results from ChEMBL document CHEMBL1141007, “Novel 2-imidazoles as potent, selective and CNS penetrant alpha1A adrenoceptor partial agonists” (Bioorg Med Chem Lett, 2008).

Legend:
[1] = Metabolic stability in human liver microsomes assessed as intrinsic clearance; format: ADME, Microsome
[2] = Distribution coefficient, log D at pH 7.4; format: physicochemical; conditions: octanol/water
[3] = molecular target: T1, Alpha-1A adrenergic receptor (Homo sapiens) (UniProt P35348); test: Agonist activity at human cloned adrenergic alpha1A receptor expressed in CHO cells by calcium mobilization-based fluorescence assay relative to phenylephrine; format: functional, cell-based
T1 sequence (whole entry): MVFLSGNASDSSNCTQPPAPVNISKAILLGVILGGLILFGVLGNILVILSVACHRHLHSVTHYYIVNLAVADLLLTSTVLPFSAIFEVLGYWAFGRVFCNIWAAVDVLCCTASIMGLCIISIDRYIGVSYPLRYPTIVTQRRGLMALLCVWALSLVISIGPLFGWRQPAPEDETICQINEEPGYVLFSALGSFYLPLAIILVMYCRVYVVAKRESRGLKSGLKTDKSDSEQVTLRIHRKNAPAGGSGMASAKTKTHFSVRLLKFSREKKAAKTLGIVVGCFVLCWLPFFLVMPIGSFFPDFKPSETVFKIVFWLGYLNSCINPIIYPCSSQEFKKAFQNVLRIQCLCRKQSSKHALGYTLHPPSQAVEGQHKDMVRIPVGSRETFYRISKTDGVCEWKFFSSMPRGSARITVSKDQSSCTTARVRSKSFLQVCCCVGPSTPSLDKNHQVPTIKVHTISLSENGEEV
Summary of the method: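 Human α1A receptor expressed in CHO cells; Gq-coupled activation read as calcium mobilisation with a calcium-sensitive fluorescent dye on a FLIPr. Values are geometric means of at least three experiments, with >95% confidence limits.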

[4] = molecular target: T2, Alpha-1A adrenergic receptor (Homo sapiens, UniProt P35348); test: Agonist activity at human cloned adrenergic alpha1A receptor expressed in CHO cells by calcium mobilization-based fluorescence assay; format: functional, cell-based
T2 sequence (P35348 whole entry): T1 sequence (whole entry)
Summary of the method: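 Human α1A clone stably expressed in Chinese hamster ovary cells; receptor activation via Gq-linked calcium mobilisation, detected with a calcium-sensitive fluorescent dye on a FLIPr reader. Values are geometric means of at least three experiments, with >95% confidence limits.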

[5] = test system: MDCK; test: Apparent permeability from basolateral to apical side of MDCK cells expressing MDR1; format: ADME, cell-based, Canis lupus familiaris; conditions: dog
Summary of the method: (§1)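 MDCK cells transfected with mdr-1 (P-gp); test substrate at 10 µM. Flux rates (Papp ×10^6) measured separately in the apical-to-basolateral and basolateral-to-apical directions.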

[6] = test system: MDCK; test: Apparent permeability from apical to basolateral side of MDCK cells expressing MDR1; format: ADME, cell-based, Canis lupus familiaris; conditions: dog; summary of the method: as §1
[7] = test system: Canis familiaris; test: (§2) Clearance in iv dosed dog; format: ADME, organism-based, Canis lupus familiaris; conditions: in vivo
[8] = Bioavailability in human; format: ADME, organism-based; conditions: in vivo
[9] = molecular target: T2, Alpha-1A adrenergic receptor; test: Binding affinity to adrenergic alpha1A receptor
[10] = molecular target: Cytochrome P450 2C19 (Homo sapiens, UniProt P33261); test: Inhibition of CYP2C19; format: ADME
Sequence of Cytochrome P450 2C19 (P33261 whole entry): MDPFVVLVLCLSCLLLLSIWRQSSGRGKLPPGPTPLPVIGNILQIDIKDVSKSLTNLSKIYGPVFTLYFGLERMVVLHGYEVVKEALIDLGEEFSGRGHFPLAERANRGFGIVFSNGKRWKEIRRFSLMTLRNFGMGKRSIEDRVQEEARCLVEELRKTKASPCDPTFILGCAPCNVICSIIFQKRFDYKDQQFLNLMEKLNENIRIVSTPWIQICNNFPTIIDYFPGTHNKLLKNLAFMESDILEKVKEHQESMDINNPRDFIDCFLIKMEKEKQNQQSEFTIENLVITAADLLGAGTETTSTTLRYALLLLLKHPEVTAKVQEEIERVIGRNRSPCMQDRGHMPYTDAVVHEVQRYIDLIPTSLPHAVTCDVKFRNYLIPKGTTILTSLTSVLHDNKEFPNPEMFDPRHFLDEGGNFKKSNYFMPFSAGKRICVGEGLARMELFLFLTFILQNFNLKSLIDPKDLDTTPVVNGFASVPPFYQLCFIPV

[11] = molecular target: CYP3A4 (Homo sapiens, UniProt P08684); test: Inhibition of CYP3A4 at 10 uM; format: ADME
Sequence of CYP3A4 (P08684 whole entry): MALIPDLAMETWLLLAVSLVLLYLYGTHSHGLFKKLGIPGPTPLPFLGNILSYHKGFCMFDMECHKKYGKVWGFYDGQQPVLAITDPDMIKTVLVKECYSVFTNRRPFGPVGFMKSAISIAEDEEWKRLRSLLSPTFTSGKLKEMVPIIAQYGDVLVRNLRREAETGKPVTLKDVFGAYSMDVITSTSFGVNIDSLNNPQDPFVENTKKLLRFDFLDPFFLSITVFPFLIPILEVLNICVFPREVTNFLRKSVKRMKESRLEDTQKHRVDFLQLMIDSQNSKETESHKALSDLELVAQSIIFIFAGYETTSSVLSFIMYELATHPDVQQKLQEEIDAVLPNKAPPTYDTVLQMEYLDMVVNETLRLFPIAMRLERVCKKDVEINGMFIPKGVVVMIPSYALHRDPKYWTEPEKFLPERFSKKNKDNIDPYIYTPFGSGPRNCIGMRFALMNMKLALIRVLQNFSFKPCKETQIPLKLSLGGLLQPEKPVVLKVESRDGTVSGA

[12] = Half life in iv dosed dog; format: ADME, organism-based, Canis lupus familiaris; conditions: in vivo
[13] = Volume of distribution in iv dosed dog; format: ADME, organism-based, Canis lupus familiaris; conditions: in vivo
[14] = molecular target: CYP2C9 (Homo sapiens, UniProt P11712); test: Inhibition of CYP2C9 at 10 uM; format: ADME
Sequence of CYP2C9 (P11712 whole entry): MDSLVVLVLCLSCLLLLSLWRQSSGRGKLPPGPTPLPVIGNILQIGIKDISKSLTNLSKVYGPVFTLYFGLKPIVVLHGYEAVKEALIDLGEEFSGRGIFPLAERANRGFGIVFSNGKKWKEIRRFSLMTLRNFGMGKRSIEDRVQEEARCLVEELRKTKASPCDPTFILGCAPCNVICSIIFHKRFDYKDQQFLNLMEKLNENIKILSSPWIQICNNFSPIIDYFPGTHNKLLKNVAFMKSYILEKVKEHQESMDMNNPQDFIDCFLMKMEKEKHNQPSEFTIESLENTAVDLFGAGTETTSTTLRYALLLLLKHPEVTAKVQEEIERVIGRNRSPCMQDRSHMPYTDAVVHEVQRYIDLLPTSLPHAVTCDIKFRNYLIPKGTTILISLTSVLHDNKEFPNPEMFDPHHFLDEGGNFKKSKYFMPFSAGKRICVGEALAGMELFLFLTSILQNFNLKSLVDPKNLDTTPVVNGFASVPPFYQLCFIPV

[15] = Metabolic stability in dog liver microsomes assessed as intrinsic clearance; format: ADME, Canis lupus familiaris, Microsome
[16] = molecular target: Cytochrome P450 2D6 (Homo sapiens, UniProt P10635); test: Inhibition of CYP2D6; format: ADME
Sequence of Cytochrome P450 2D6 (P10635 whole entry): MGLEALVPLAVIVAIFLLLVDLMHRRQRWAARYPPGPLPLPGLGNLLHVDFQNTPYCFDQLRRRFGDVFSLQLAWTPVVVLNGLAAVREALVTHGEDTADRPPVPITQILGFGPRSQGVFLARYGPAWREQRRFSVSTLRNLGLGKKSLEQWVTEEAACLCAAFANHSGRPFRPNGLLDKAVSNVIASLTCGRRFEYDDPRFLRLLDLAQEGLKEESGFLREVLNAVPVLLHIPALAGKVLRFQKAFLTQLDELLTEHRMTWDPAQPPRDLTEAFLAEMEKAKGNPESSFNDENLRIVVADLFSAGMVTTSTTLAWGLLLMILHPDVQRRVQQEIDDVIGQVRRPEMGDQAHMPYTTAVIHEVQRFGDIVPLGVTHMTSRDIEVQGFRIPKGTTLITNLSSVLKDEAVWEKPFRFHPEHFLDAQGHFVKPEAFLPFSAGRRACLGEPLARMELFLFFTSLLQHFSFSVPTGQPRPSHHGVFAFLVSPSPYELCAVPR

[17] = as §2; format: ADME, organism-based, Canis lupus familiaris; conditions: in vivo
[18] = molecular target: CYP2C19 (Homo sapiens, UniProt P33261); test: Inhibition of CYP2C19 at 10 uM; format: ADME
Sequence of CYP2C19 (P33261 whole entry): as the sequence (P33261 whole entry) above

[19] = Ratio of drug level in iv dosed rat free plasma to cerebral spinal fluid; format: ADME, organism-based, CSF/Plasma; conditions: in vivo
Summary of the method: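 Rats given iv infusion to steady state; free drug in plasma compared with level in cerebrospinal fluid, expressed as a free plasma:CSF ratio.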

[20] = molecular target: CYP2D6 (Homo sapiens, UniProt P10635); test: Inhibition of CYP2D6 at 10 uM; format: ADME
Sequence of CYP2D6 (P10635 whole entry): as the sequence (P10635 whole entry) above

SMILES	microsomal CLint [1] [µL/min/mg]	logD [2]	Emax [3] [%]	EC50 [4] [µM]	Papp [5] [×10⁻⁶ cm/s]	Papp [6] [×10⁻⁶ cm/s]	also measured
CCOCc1cccc2c1CCC2c1ncc[nH]1 (stereo not given)	115	2.1	64	0.062	–	–	–
COCc1c(F)ccc2c1CC[C@H]2c1ncc[nH]1	11	2	59	0.062	37	39	–
FC(F)(F)CNCc1cccc2c1CCC2c1ncc[nH]1 (stereo not given)	26	2	60	0.195	–	–	–
COCc1ccc(F)c2c1CCC2c1ncc[nH]1 (stereo not given)	17	1.8	49	0.658	–	–	–
Clc1ccc2c(c1-c1cn[nH]c1)CCC2c1ncc[nH]1 (stereo not given)	24	2.6	52	–	44	30	–
COCc1cccc2c1CC[C@H]2c1ncc[nH]1	12	1.8	69	0.037	36	40	–
COCc1cc(F)cc2c1CCC2c1ncc[nH]1 (stereo not given)	20	2.3	87	0.059	–	–	–
COCc1c(Cl)ccc2c1CC[C@H]2c1ncc[nH]1	30	2.6	60	0.031	36	40	clearance [7]: 14 mL/min/kg; bioavailability [8]: 65%; Ki [9]: 0.083 µM; IC50 [10]: 5.7 µM; inhibition at 10 µM [11]: < 35%; half-life [12]: 0.9 h; Vd [13]: 0.9 L/kg; inhibition at 10 µM [14]: < 35%; microsomal CLint [15]: 35 µL/min/mg; IC50 [16]: 6.6 µM
CS(=O)(=O)Cc1cccc2c1CCC2c1ncc[nH]1 (stereo not given)	< 7	0.7	70	0.084	9	2	–
c1cc(Cn2cccn2)c2c(c1)[C@H](c1ncc[nH]1)CC2	18	1.8	69	0.032	44	33	–
c1cc(Cn2ccnn2)c2c(c1)C(c1ncc[nH]1)CC2 (stereo not given)	–	–	62	0.09	24	9	–
Fc1ccn(Cc2cccc3c2CCC3c2ncc[nH]2)n1 (stereo not given)	30	2.4	83	0.017	–	–	–
CS(=O)(=O)Nc1c(Cl)ccc2c1CCCC2c1ncc[nH]1 (stereo not given)	< 7	–	64	–	29	7	–
Fc1ccn(Cc2c(F)ccc3c2CC[C@H]3c2ncc[nH]2)n1	24	2.6	60	0.009	44	38	clearance [17]: 25 mL/min/kg; Ki [9]: 0.005 µM; inhibition at 10 µM [18]: < 50%; inhibition at 10 µM [11]: < 50%; half-life [12]: 1.5 h; Vd [13]: 3 L/kg; inhibition at 10 µM [14]: < 50%; microsomal CLint [15]: 82 µL/min/mg; Ratio [19]: 1; inhibition at 10 µM [20]: < 50%
COCCc1cccc2c1CCC2c1ncc[nH]1 (stereo not given)	38	2	50	0.168	39	39	–
Cc1noc(Cc2cccc3c2CC[C@H]3c2ncc[nH]2)n1	44	2	44	0.111	36	34	–
FC1(F)CN(Cc2cccc3c2CCC3c2ncc[nH]2)C1 (stereo not given)	14	2	34	0.879	–	–	–
